Hits are enriched below; roughly 2.7% of the tested compounds scored in any of these assays.
PP1 counter: blocks human PP1-alpha phosphatase, a PP5 counter-screen | purified PP1alpha, OMFP fluorescence | inhibition, % at 6.7 µM | 320,000 tested, 0.9% active | P62136;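 active = inhibition above the mean inhibition of all tested compounds plus 3 SD, computed separately for each screening campaign, cut at about 15% in these data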
NadD inh: NadD (S. aureus) enzyme inhibition; purified NadD enzyme, colorimetric absorbance read-out; inhibition, % at 20 µM; 360,000 tested, 0.78% active; AID 602399; in the data active = inhibition above about 26%
TPT1 inhibitor: inhibitors of Candida albicans tRNA 2'-phosphotransferase TPT1; recombinant caTPT1, FP RNA substrate dephosphorylation; inhibition, % at 5 µM; 300,000 tested, 0.81% active; AID 1962;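 active = inhibition above the mean of all tested compounds plus 3 SD, set per screening campaign, cut at about 24% in these data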
HNF4A DNA FP: change in binding of human HNF4 alpha to DNA | P41235 | HNF4a-FITC DNA binding, fluorescence polarization, 1 h | activity change, % at 10 µM | 360,000 tested, 0.3% active; in the data active = activity change above about 30%, passing the limit was not always enough
CSN inh: CSN deneddylation inhibition. Q92905. Purified CSN, SCF-Nedd8-OG deneddylation, fluorescence polarization. inhibition, % at 12.5 µM. 360,000 tested, 0.38% active;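 active = pattern-corrected inhibition above about 35%, with an unprinted fluorescence ratio check between 0.5 and 1.5, limit read from the data, passing the limit was not always enough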
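Schedule: reaction 90 min, room temperature / Assay system: HEK293T-derived human Csn5 enzyme / Input: Csn5 at 0.24 nM final / Measure: inhibition of Csn5 cleavage, % / Control set: substrate-only high control, full reaction low control / Technique: fluorescence polarization of the substrate / Buffer or medium: Tris/NaCl/DTT buffer, pH 7.5 / Reagent: SCFSkp2-Nedd8OG substrate at 10 nM final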
Rpn11 block: blocks the human proteasome subunit Rpn11; 360,000 tested, 0.59% active; O00487; inhibition, % at 20 µM; AID 588493; human 26S proteasome, Ub4-pepOG fluorescence polarization; 20S core pre-blocked with epoxomicin;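 active = inhibition at 20 µM, scaled to each plate's controls, above about 33%, limit read from the data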
Rpn11 inh conf: confirmation of human proteasome Rpn11 inhibitors | shares compounds with Rpn11 block | purified human 26S proteasome, Ub4-pepOG fluorescence polarization; proteasome pretreated with epoxomicin | inhibition, % at 20 µM | 1,900 tested, 29% active
MMP-2 counter: MMP-2 (human) inhibition counter-screen; shares compounds with Rpn11 block; recombinant MMP-2, FRET peptide cleavage fluorescence; inhibition, % at 20 µM; 1,900 tested, 4% active; AID 602330;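 also: human MMP-2 activated beforehand with APMA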
Thrombin FP: counter-screen for RPN11 inhibitors: inhibition of bovine thrombin. shares compounds with Rpn11 block. bovine thrombin cleavage of Ub4-pepOG, fluorescence polarization. inhibition, % at 20 µM. 1,900 tested, 13% active. AID 602333;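 active = mean inhibition at least 40% at 20 µM, or signal 3 deviations below plate average, so some actives read negative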
Target sequence (P00735 whole entry, looked up): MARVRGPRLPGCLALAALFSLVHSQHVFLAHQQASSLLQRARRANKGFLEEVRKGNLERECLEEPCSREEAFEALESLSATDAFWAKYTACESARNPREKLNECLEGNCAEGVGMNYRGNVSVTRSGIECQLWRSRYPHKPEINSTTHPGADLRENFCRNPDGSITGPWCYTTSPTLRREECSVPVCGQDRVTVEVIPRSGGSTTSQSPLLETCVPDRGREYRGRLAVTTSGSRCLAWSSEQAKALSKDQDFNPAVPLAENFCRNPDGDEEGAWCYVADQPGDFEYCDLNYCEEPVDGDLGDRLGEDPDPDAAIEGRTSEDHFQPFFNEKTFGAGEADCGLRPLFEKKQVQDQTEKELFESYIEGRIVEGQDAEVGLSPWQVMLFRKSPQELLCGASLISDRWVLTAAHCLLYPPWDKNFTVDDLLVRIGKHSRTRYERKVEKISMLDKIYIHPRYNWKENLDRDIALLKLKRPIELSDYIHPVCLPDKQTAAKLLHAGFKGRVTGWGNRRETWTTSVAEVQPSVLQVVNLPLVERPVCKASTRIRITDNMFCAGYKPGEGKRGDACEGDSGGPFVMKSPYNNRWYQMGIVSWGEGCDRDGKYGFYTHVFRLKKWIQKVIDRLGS
Hits are given with their value; - = inactive; . = not tested or not shown; + = active, no number. Rule as the data show it, unless noted: active = inhibition above about 40%; inactive = the rest.

SMILES	PP1 counter	NadD inh	TPT1 inhibitor	HNF4A DNA FP	CSN inh	Rpn11 block	Rpn11 inh conf	MMP-2 counter	Thrombin FP
CCOc1ccccc1C(=O)N[C@H](C(=O)OCC(=O)Nc1nnc(-c2ccccc2)o1)C(C)C	.	-	.	-	-	-	.	.	.
Oc1ccc(CN2CCCc3ccccc32)c2cccnc12	-	-	-	-	-	44	-	-	-
Cc1nonc1NC(=O)Nc1cccnc1	-	-	-	-	-	+	-	-	-
COc1cccc(C2C3=C(N=c4s/c(=C\c5ccc(O)cc5)c(=O)n42)c2ccccc2CC3)c1OC (centres undefined)	-	-	-	-	-	-	.	.	.
Cc1ccc(C)c(COC(=O)CCN=C2NS(=O)(=O)c3ccccc32)c1	-	-	-	-	-	-	.	.	.
CN(C)C(=O)CCc1ccc2c3c([nH]c2c1)[C@]1(C)[C@@H](C(=O)N2CCOCC2)C[C@H](CC(=O)NCCN2CCOCC2)C(=O)N1CC3	.	-	.	-	-	-	.	.	.
CCC(CO)Oc1cc(NC(=O)c2ccc(N)cc2)c2ncn(C(C)C)c2c1 (centres undefined)	.	-	.	-	-	43	44	-	-
Cc1cccnc1C(c1ccc(F)cc1)N(C)C(=O)C1CCN(CCOc2ccc(Cl)cc2Cl)CC1 (centres undefined)	.	-	.	-	-	-	.	.	.
Cc1cccc(-c2nc(Nc3ccc(N4CCOCC4)cc3)c3ccccc3n2)c1	-	-	-	-	-	-	.	.	.
Clc1ccc(CN2CCC(c3nc4ccc(Cl)cc4[nH]3)CC2)cc1	-	-	-	-	-	54.6	-	-	-
NS(=O)(=O)c1ccc(CCNC(=O)c2cc(S(=O)(=O)N3CCCCC3)ccc2Cl)cc1	.	-	.	-	-	-	.	.	.
CCn1nc(CC(=O)O)c2ccccc2c1=O	-	-	-	-	-	47	-	-	-
CC(C)N1CCc2c(sc(NC(=O)c3nc4ccccc4s3)c2C(N)=O)C1	-	-	-	-	-	61	-	-	-
CO/C([O-])=N/c1c[n+](-c2ccc(Cl)cc2)no1	-	-	-	-	-	84	-	-	-
CCC(C(=O)OCC(=O)N(CCOC)c1c(N)n(Cc2ccccc2)c(=O)[nH]c1=O)c1ccccc1 (centres undefined)	-	-	-	-	-	-	.	.	.
COc1cc(/C=C2/SC(=Nc3ccc(O)cc3)NC2=O)cc(OC)c1O	-	-	-	-	-	59	-	-	-
COCCOC(=O)C1=C(C)NC(SCC(=O)NC(C)(C)C)=C(C#N)C1c1ccco1 (centres undefined)	.	-	.	-	-	-	.	.	.
COc1ccccc1NS(=O)(=O)c1cc(N=N/C(C(=O)Nc2ccc(Cl)cc2)=C(/C)O)ccc1C	.	-	.	-	-	42	-	-	-
COCCCn1c(=O)/c(=C\c2ccccc2OC(F)F)s/c1=C(/C#N)C(N)=O	-	-	-	-	-	49	-	-	-
Cc1cc(C)nc(N/N=C/c2cc3c(cc2[N+](=O)[O-])OCO3)n1	-	-	-	-	-	-	.	.	.
COc1ccc(C(CNC(=O)C(Cc2ccccc2)NC(N)=O)N(C)C)cc1 (centres undefined)	-	-	-	-	-	-	.	.	.
COC(=O)Cn1c(=NC(=O)c2nc3ccccc3s2)sc2cc(S(N)(=O)=O)ccc21	-	-	-	-	-	47	-	-	-
CC(C1SC(=S)NC1=O)C1SC(=S)NC1=O (centres undefined)	.	-	.	-	38	53	42	-	-
CN(C)CC1C2CCC(C2)C1O (centres undefined)	.	-	.	-	-	-	.	.	.
Cc1ccc(-n2c(N)c(C(=O)Nc3c(C)n(C)n(-c4ccccc4)c3=O)c3nc4ccccc4nc32)cc1C	-	.	-	.	.	.	.	.	.
SMILES	PP1 counter	NadD inh	TPT1 inhibitor	HNF4A DNA FP	CSN inh	Rpn11 block	Rpn11 inh conf	MMP-2 counter	Thrombin FP
CCCCC(=O)N(C)c1c(CC)nc2c(OCc3ccc(C(F)(F)F)cc3)cccn12	.	-	.	-	-	-	.	.	.
O=C(COC(=O)c1ccc(S(=O)(=O)N2CCc3ccccc3C2)cc1)NC1CCS(=O)(=O)C1 (centres undefined)	-	-	-	-	-	49	-	-	-
COc1ccccc1NC(=O)Nc1nc(CC(=O)Nc2cc(F)ccc2F)cs1	-	-	-	-	-	45.9	-	-	-
O=C(N/N=C\c1ccc(-c2ccc([N+](=O)[O-])cc2)o1)C1COc2ccccc2O1 (centres undefined)	-	-	-	-	-	39	46	-	-
Cc1ccc2nc(-c3ccc(NC(=O)c4ccco4)cc3)[nH]c2c1	-	-	-	-	44	67	-	-	-
Cc1ccc(CNC(=S)Nc2ccc(NS(=O)(=O)c3ccc(C)cc3)cc2)cc1	.	-	.	-	-	-	.	.	.
O=C(Nc1nnc([C@H]2C[C@H](O)[C@@H](CO)O2)s1)c1cccc(OC(F)(F)F)c1	.	-	.	-	-	-	.	.	.
COc1ncnc(OC)c1S(=O)(=O)Nc1ccc(C(F)(F)F)cc1	-	-	-	-	-	-	.	.	.
CCOC(=O)c1c(-n2cnnn2)sc2c1CCCC2	-	-	-	-	-	-	.	.	.
CN(C)S(=O)(=O)c1cccc(CNCC2COc3ccccc3O2)c1 (centres undefined)	-	-	-	-	-	-	.	.	.
O=C1C=C(c2ccoc2)N2CCC[C@H]2C1	.	-	.	-	-	-	.	.	.
Cc1ccccc1C(=O)Nc1nnc(CC(=O)N/N=C/c2ccco2)s1	-	-	-	-	-	-	.	.	.
C=CCn1cc(/C=N/NC(=O)COc2cccc3cccnc23)c2ccccc21	-	-	-	-	-	59	88	-	53
COc1ccc(C2(C)NC(=O)N(CC(=O)NC3CCCC3)C2=O)cc1OC (centres undefined)	-	-	.	-	-	-	.	.	.
CCN(CC)c1ccc(/C=C2\C(=O)N(c3nnc(C)c(=O)[nH]3)N=C2C)cc1	-	-	43	-	-	44	49	-	-
COc1cc(C(=O)NNC(=O)c2cc(S(=O)(=O)N(C)C)ccc2N2CCCC2)cc(OC)c1OC	-	-	.	-	-	-	.	.	.
Cc1ccc(NC(=O)CS(=O)CC(=O)Nc2cnc3ccccc3c2)cc1Cl (centres undefined)	-	-	-	-	-	49	-	-	-
O=c1[nH]c(CN2CCN(S(=O)(=O)c3ccccc3C(F)(F)F)CC2)nc2sc3c(c12)CCCC3	-	-	-	-	-	71	-	-	-

Screens from PubChem.
